Test results published in ChEMBL document CHEMBL3526035, “Role of the intestinal peptide transporter PEPT1 in oseltamivir absorption: in vitro and in vivo studies” (Drug Metab Dispos, 2012).

How the values were obtained:
[1] = AUC(0 to infinity) in healthy human at 150 mg, po administered as single dose by HPLC-tandem mass spectrometry under fasting conditions; format: ADME, organism-based; parameters: dose 150 mg, route oral, time infinity; conditions: plasma
Procedure, shortened: (§1)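 Open-label crossover in 18 healthy volunteers (9 male, 9 female, mean age 26). Each received marketed oseltamivir 150 mg orally, once fasted from midnight and once after a high-fat, high-calorie breakfast, with a 7-10 day washout. Plasma and urine collected over 0-72 h and analysed by HPLC-MS/MS. AUC and Cmax compared after log transformation.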

[2] = AUC(0 to 5 hrs) in juvenile breast-fed Sprague-Dawley rat at 30 mg/kg, po administered as water solution by HPLC-tandem mass spectrometry; format: ADME, organism-based; parameters: time < 5 hr, dose 30 mg/kg, route oral; conditions: plasma
Procedure, shortened: (§2)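 7-day-old Sprague-Dawley pups (9.7-18.9 g, both sexes), 15 per group. Given 30 mg/kg by oral gavage (10 ml/kg); breast-fed pups stayed with dams, fasted pups were removed 8 h before dosing. Blood taken by cardiac puncture under isoflurane at 0.25, 0.5, 1, 2 and 5 h, n=3 per time point (composite design). Dichlorvos-treated plasma assayed by LC-MS/MS; AUC0-5h by noncompartmental analysis.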

[3] = Cmax in adult fasted Sprague-Dawley rat at 30 mg/kg, po administered as 125 mM aqueous Gly-Sar solution by HPLC-tandem mass spectrometry; format: ADME, organism-based; parameters: dose 30 mg/kg, route oral; conditions: in vivo
Procedure, shortened: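 Adult cannulated Sprague-Dawley rats, fasted (from 6 h predose) or fed, dosed orally at 30 mg/kg (10 ml/kg), 3 per group. Serial jugular plasma with dichlorvos stabilisation, measured by LC-MS/MS. Cmax read graphically from the concentration-time profile.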

[4] = Tmax in healthy human at 150 mg, po administered as single dose by HPLC-tandem mass spectrometry under fed conditions; format: ADME, organism-based; conditions: in vivo
Procedure, shortened: (§3)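 Open-label crossover food-effect study in 18 healthy volunteers (9 male, 9 female, mean age 26). Each received a single 150 mg oral dose of the marketed formulation, once fasting from midnight and once after a high-fat, high-calorie breakfast, separated by a 7–10 day washout. Plasma and urine were collected over 0–72 h and assayed by HPLC-MS/MS for oseltamivir and carboxylate.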

[5] = Apparent oral clearance in healthy human at 150 mg, po administered as single dose by HPLC-tandem mass spectrometry under fasting conditions; format: ADME, organism-based; conditions: in vivo; procedure, shortened: as §1
[6] = AUC(0 to 5 hrs) in juvenile fasted Sprague-Dawley rat at 30 mg/kg, po administered as solution in bovine milk by HPLC-tandem mass spectrometry; format: ADME, organism-based; parameters: time < 5 hr, dose 30 mg/kg, route oral; conditions: in vivo; procedure, shortened: as §2
[7] = AUC(0 to 5 hrs) in juvenile fasted Sprague-Dawley rat at 30 mg/kg, po administered as 125 mM aqueous Gly-Sar solution by HPLC-tandem mass spectrometry; format: ADME, organism-based; parameters: time < 5 hr, dose 30 mg/kg, route oral; conditions: plasma; procedure, shortened: as §2
[8] = AUC(0 to 24 hrs) in adult fed Sprague-Dawley rat at 30 mg/kg, po administered as solution in bovine milk by HPLC-tandem mass spectrometry; format: ADME, organism-based; parameters: time < 24 hr, dose 30 mg/kg, route oral; conditions: in vivo
Procedure, shortened: (§4)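 Sprague-Dawley males, 7-8 weeks, 243-283 g, jugular-cannulated, 3 days' recovery; fed (chow ad libitum). Single oral dose of 30 mg/kg (free base) at 10 ml/kg; 3 rats/group. Jugular blood taken at 0.25-24 h into K2EDTA with dichlorvos, kept on ice. Plasma analysed by validated LC-MS/MS (0.1-500 μg/l). Noncompartmental analysis; AUC by linear trapezoid, AUC0-∞ extrapolated using λz.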

[9] = AUC(0 to 6 hrs) in adult fasted Sprague-Dawley rat at 30 mg/kg, po administered as 125 mM aqueous Gly-Sar solution by HPLC-tandem mass spectrometry; format: ADME, organism-based; parameters: time < 6 hr, dose 30 mg/kg, route oral; conditions: plasma
Procedure, shortened: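 Adult male Sprague-Dawley rats (243-283 g), jugular-cannulated, fasted from 6 h before dosing through the 6-h study. Given 30 mg/kg orally (free base) at 10 ml/kg, n=3/group. Blood sampled at 0.25-6 h into K2EDTA with dichlorvos esterase inhibitor. Plasma assayed by LC-MS/MS (0.1-500 μg/l). Noncompartmental analysis: linear-trapezoid AUC; infinity extrapolation via log-linear terminal λz.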

[10] = AUC(0 to 5 hrs) in juvenile fasted Sprague-Dawley rat at 30 mg/kg, po administered as water solution by HPLC-tandem mass spectrometry; format: ADME, organism-based; parameters: time < 5 hr, dose 30 mg/kg, route oral; conditions: plasma; procedure, shortened: as §2
[11] = Drug uptake in CHOK1 cells expressing human PEPT1 at pH 6 by HPLC coupled with radiodetection analysis; format: ADME, cell-based, Cricetulus griseus; conditions: chinese hamster, cho-k1, pH 6
Procedure, shortened: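 Accumulation of [14C]oseltamivir or its carboxylate in CHO-PEPT1 versus CHO-K1 cells. Conditions varied: KH buffer (with MES) or Hanks' balanced salt solution, pH 5 or 6 readjusted after substrate addition, 30 s to 15 min at 37°C. Uptake was quenched with ice-cold PBS-BSA, followed by Triton X-100 lysis, scintillation counting, and BCA protein normalization. HPLC-radiodetection checked ester stability.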

[12] = AUC(0 to 24 hrs) in adult fed Sprague-Dawley rat at 30 mg/kg, po administered as water solution by HPLC-tandem mass spectrometry; format: ADME, organism-based; parameters: time < 24 hr, dose 30 mg/kg, route oral; conditions: plasma; procedure, shortened: as §4
[13] = Renal clearance in healthy human at 150 mg, po administered as single dose by HPLC-tandem mass spectrometry under fasting conditions; format: ADME, organism-based, Kidney; conditions: in vivo; procedure, shortened: as §3
[14] = AUC(0 to 6 hrs) in adult fed Sprague-Dawley rat at 30 mg/kg, po administered as solution in bovine milk by HPLC-tandem mass spectrometry; format: ADME, organism-based; parameters: time < 6 hr, dose 30 mg/kg, route oral; conditions: in vivo; procedure, shortened: as §4
[15] = target: T1, Solute carrier family 15 member 1 (Homo sapiens, UniProt P46059); assay: Inhibition of human PEPT1 expressed in CHOK1 cells assessed as Gly-Sar uptake at 0.3 to 10 mM after 10 mins by HPLC coupled with radiodetection analysis; format: cell-based; conditions: cho-k1, 10 min, 10000 µM
T1 sequence (P46059 whole entry): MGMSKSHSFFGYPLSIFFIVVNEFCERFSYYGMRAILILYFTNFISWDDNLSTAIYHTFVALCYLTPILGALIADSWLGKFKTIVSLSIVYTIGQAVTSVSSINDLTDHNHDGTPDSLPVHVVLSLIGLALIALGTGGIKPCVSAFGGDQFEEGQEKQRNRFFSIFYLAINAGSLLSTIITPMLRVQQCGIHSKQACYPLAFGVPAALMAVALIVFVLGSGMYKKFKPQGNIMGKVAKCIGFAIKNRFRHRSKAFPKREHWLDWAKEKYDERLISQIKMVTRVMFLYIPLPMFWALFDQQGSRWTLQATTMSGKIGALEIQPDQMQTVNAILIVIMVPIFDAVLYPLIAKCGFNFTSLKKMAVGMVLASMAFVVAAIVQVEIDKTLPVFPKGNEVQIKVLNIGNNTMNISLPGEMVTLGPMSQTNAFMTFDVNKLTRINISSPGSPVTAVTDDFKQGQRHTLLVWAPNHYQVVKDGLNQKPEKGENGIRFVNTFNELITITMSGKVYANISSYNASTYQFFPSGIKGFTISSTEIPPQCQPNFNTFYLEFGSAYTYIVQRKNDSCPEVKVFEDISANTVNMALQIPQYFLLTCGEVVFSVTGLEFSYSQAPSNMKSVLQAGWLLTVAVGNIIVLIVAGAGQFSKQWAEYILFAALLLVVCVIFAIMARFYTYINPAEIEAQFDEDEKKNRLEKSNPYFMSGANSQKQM
Procedure, shortened: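 Competition assay in CHO-PEPT1 cells: 2 µM [3H]Gly-Sar with oseltamivir or oseltamivir carboxylate at 0.3–10 mM, 10 min at 37°C, pH 6, KH/MES buffer. Tyr-Phe 0.5 mM served as positive control. Intracellular radioactivity was measured per mg protein. Three independent experiments.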

Compound | AUC(0-inf) [1] [µg·h/mL] | AUC(0-t) at 5 h [2] [µg·h/mL] | Cmax [3] [µg/mL] | Tmax [4] [h] | CL/F [5] [mL/min] | AUC(0-t) at 5 h [6] [µg·h/mL] | AUC(0-t) at 5 h [7] [µg·h/mL] | AUC(0-t) at 24 h [8] [µg·h/mL] | AUC(0-t) at 6 h [9] [µg·h/mL] | AUC(0-t) at 5 h [10] [µg·h/mL] | Drug uptake [11] | AUC(0-t) at 24 h [12] [µg·h/mL] | CL renal [13] [mL/min] | AUC(0-t) at 6 h [14] [µg·h/mL] | inhibition (INH) [15]
CCC(CC)O[C@@H]1C=C(C(=O)O)C[C@H](N)[C@H]1NC(C)=O [OSELTAMIVIR CARBOXYLATE] | 6.22 | 5.07 | 2.56 | 5.42 | 371 | 9.26 | 10.9 | 6.33 | 8.35 | 12.1 | Active | 5.28 | 223 | 4.51 | Not Active
CCOC(=O)C1=C[C@@H](OC(CC)CC)[C@H](NC(C)=O)[C@@H](N)C1 [OSELTAMIVIR] | 0.244 | 20.3 | 2.07 | 2.06 | 13000 | 26.9 | 27.1 | 2.8 | 3.78 | 29.5 | Active | 2.51 | 340 | 2.51 | Not Active
